Data published in ChEMBL document CHEMBL1139633, “Antimalarial activity and synthesis of new trisubstituted pyrimidines” (2005).
Values after ≈ are worked out from the molar mass of the structure shown.

Each molecule was assayed on Plasmodium falciparum (assay: Minimum inhibitory concentration against schizont maturation in Plasmodium falciparum NF-54).
Format: functional
Summary of the method: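 Rieckmann micro-assay with P. falciparum NF-54 cultured in RPMI-1640 (25 mM HEPES, 1% D-glucose, 0.23% NaHCO3, 10% heat-inactivated human serum), sorbitol-synchronized to ring stage. Start at ~1% parasitaemia, 3% haematocrit; compounds 0.25–50 µg/mL in duplicate, 37 °C candle jar, 36–40 h. Giemsa smears scored by microscopy; MIC = lowest concentration blocking complete maturation to schizonts.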

SMILES | MIC [µg/mL]
O=[N+]([O-])c1cccc(-c2cc(-c3ccncc3)nc(N3CCN(c4ccccc4)CC3)n2)c1 | 10 (≈ 22.8 µM)
COc1ccc(-c2cc(-c3ccncc3)nc(N3CCN(c4ccccc4)CC3)n2)cc1 | 2 (≈ 4.72 µM)
Clc1ccc(-c2cc(-c3ccncc3)nc(N3CCN(Cc4ccccc4)CC3)n2)cc1 | 10 (≈ 22.6 µM)
COc1cc(-c2cc(-c3ccncc3)nc(N3CCN(c4ccccc4)CC3)n2)cc(OC)c1OC | 50 (≈ 103 µM)
COc1cc(OC)c(-c2cc(-c3ccncc3)nc(N3CCN(c4ccccc4)CC3)n2)cc1OC | 10 (≈ 20.7 µM)
Cc1ccc(-c2cc(-c3ccncc3)nc(N3CCN(c4ccccc4)CC3)n2)cc1C | 2 (≈ 4.74 µM)
CSc1ccc(-c2cc(-c3ccncc3)nc(N3CCN(Cc4ccccc4)CC3)n2)cc1 | 2 (≈ 4.41 µM)
COc1cc(-c2cc(-c3ccncc3)nc(N3CCN(Cc4ccccc4)CC3)n2)cc(OC)c1OC | 10 (≈ 20.1 µM)
COc1ccc(OC)c(-c2cc(-c3ccncc3)nc(N3CCN(c4ccccc4)CC3)n2)c1 | 2 (≈ 4.41 µM)
COc1ccc(OC)c(-c2cc(-c3ccncc3)nc(N3CCN(Cc4ccccc4)CC3)n2)c1 | 1 (≈ 2.14 µM)
COc1cc(OC)c(-c2cc(-c3ccncc3)nc(N3CCN(C)CC3)n2)cc1OC | 2 (≈ 4.74 µM)
COc1ccc(OC)c(-c2cc(-c3ccncc3)nc(N3CCN(C)CC3)n2)c1 | 0.5 (≈ 1.28 µM)
Cc1ccc(-c2cc(-c3ccncc3)nc(N3CCN(Cc4ccccc4)CC3)n2)cc1C | 1 (≈ 2.3 µM)
CSc1ccc(-c2cc(-c3ccncc3)nc(N3CCN(c4ccccc4)CC3)n2)cc1 | 10 (≈ 22.7 µM)
O=[N+]([O-])c1cccc(-c2cc(-c3ccncc3)nc(N3CCN(Cc4ccccc4)CC3)n2)c1 | 2 (≈ 4.42 µM)
COc1cc(-c2cc(-c3ccncc3)nc(N3CCN(C)CC3)n2)cc(OC)c1OC | 10 (≈ 23.7 µM)
COc1cc(OC)c(-c2cc(-c3ccncc3)nc(N3CCN(Cc4ccccc4)CC3)n2)cc1OC | 2 (≈ 4.02 µM)
COc1ccc(-c2cc(-c3ccncc3)nc(N3CCN(Cc4ccccc4)CC3)n2)cc1 | 1 (≈ 2.29 µM)
CCc1nc(N)nc(N)c1-c1ccc(Cl)cc1 [PYRIMETHAMINE] | 10 (≈ 40.2 µM)

Results, then the molecule that gave them:

MIC [µg/mL] | SMILES
1 (≈ 2.65 µM) | CSc1ccc(-c2cc(-c3ccncc3)nc(N3CCN(C)CC3)n2)cc1
2 (≈ 4.91 µM) | c1ccc(CN2CCN(c3nc(-c4ccccc4)cc(-c4ccncc4)n3)CC2)cc1
1 (≈ 2.45 µM) | Cc1ccc(-c2cc(-c3ccncc3)nc(N3CCN(c4ccccc4)CC3)n2)cc1
10 (≈ 23.4 µM) | Clc1ccc(-c2cc(-c3ccncc3)nc(N3CCN(c4ccccc4)CC3)n2)cc1
1 (≈ 2.89 µM) | Cc1ccc(-c2cc(-c3ccncc3)nc(N3CCN(C)CC3)n2)cc1
10 (≈ 25.4 µM) | c1ccc(-c2cc(-c3ccncc3)nc(N3CCN(c4ccccc4)CC3)n2)cc1
1 (≈ 2.77 µM) | COc1ccc(-c2cc(-c3ccncc3)nc(N3CCN(C)CC3)n2)cc1
1 (≈ 2.66 µM) | CN1CCN(c2nc(-c3ccncc3)cc(-c3cccc([N+](=O)[O-])c3)n2)CC1
0.5 (≈ 1.39 µM) | Cc1ccc(-c2cc(-c3ccncc3)nc(N3CCN(C)CC3)n2)cc1C
2 (≈ 4.74 µM) | Cc1ccc(-c2cc(-c3ccncc3)nc(N3CCN(Cc4ccccc4)CC3)n2)cc1
1 (≈ 3.02 µM) | CN1CCN(c2nc(-c3ccccc3)cc(-c3ccncc3)n2)CC1
2 (≈ 5.47 µM) | CN1CCN(c2nc(-c3ccncc3)cc(-c3ccc(Cl)cc3)n2)CC1
